# Measured values of several laboratories.
# Lines come from different studies, so protocols differ.
# ADRB2: Beta-2 adrenergic receptor (ADRB2, Homo sapiens, UniProt P07550)
# MMP2: 72 kDa type IV collagenase (MMP2, Homo sapiens, UniProt P08253)
# Akr1b1: Aldo-keto reductase family 1 member B1 (Akr1b1, Rattus norvegicus, UniProt P07943)
# SLC22A2: Solute carrier family 22 member 2 (SLC22A2, Homo sapiens, UniProt O15244)
# P2RY6: P2Y purinoceptor 6 (P2RY6, Homo sapiens, UniProt Q15077)
SMILES,target,assay,test system,setting,IC50
CCN1CCCC1CNC(=O)c1cc(S(=O)(=O)CC)c(N)cc1OC (stereo not shown),ADRB2,"ligand displacement, radioligand",,cell membranes,105 µM
Cc1ccc(S(=O)(=O)N2C(=O)COC23C=CC(=O)C=C3)cc1,MMP2,"enzyme activity, inhibitor, fluorescence",,,6.8 µM
COc1ccc(/C=C2\SC(=Nc3nc4ccc(OC)cc4s3)NC2=O)cc1,Akr1b1,"enzyme activity, inhibitor, absorbance",,pH 6.2,4.35 µM
CC(C)=CCc1c(O)cc(O)c2c1O[C@H](c1ccc(O)cc1)CC2=O,"Cytochrome P450 1B1 (CYP1B1, Homo sapiens, UniProt Q16678)","enzyme activity, inhibitor, fluorescence",,"15 min, pH 7.4",0.41 µM
CC(C)c1nc(CN(C)C(=O)N[C@@H](CCN2CCOCC2)C(=O)N[C@H](CC[C@H](Cc2ccccc2)NC(=O)OCc2cncs2)Cc2ccccc2)cs1,SLC22A2,"transporter uptake, inhibitor",MDCK-II,,33 µM
CCCC[C@H](NC(=O)C1CN(C)C1)c1ncc(-c2cc3ccccc3nc2OC)[nH]1,"Polyamine deacetylase HDAC10 (HDAC10, Homo sapiens, UniProt Q969S8)","enzyme activity, inhibitor",,,0.075 µM
COc1cc(N)c(Cl)cc1C(=O)NC1CCN(CCCOc2ccc(F)cc2)CC1OC (stereo not shown),ADRB2,"ligand displacement, radioligand",,cell membranes,587 µM
O=C(OCc1ccccc1)c1ccc(O)cc1,"Histone-lysine N-methyltransferase SETD7 (SETD7, Homo sapiens, UniProt Q8WTS6)","enzyme activity, inhibitor",,,> 333 µM
Cn1nc(C(=O)NCc2ccc(C(=O)O)cc2)cc1-c1ccc2[nH]c(-c3ccncc3)cc2c1,MMP2,"enzyme activity, inhibitor",,,> 22 µM
CC[Si](C#Cc1ccc2c(c1)C=C([N+](=O)[O-])C(C(F)(F)F)O2)(CC)CC (stereo not shown),P2RY6,"calcium signal, antagonist",,,~1 µM
Cc1csc(COCC(=O)C23CC4CC(CC(C4)C2)C3)n1,"11-beta-hydroxysteroid dehydrogenase 1 (HSD11B1, Homo sapiens, UniProt P28845)","enzyme activity in cells, inhibitor",,,0.071 µM
Cc1c(C(=O)NN2CCCCC2)nc(-c2ccc(Cl)cc2Cl)n1-c1ccc(OS(=O)(=O)CCC(C)C)cc1,"Cannabinoid receptor 2 (CNR2, Homo sapiens, UniProt P34972)","GTPγS binding, antagonist",,cell membranes,0.271 µM
O=C(O)CSc1nnc(Br)n1-c1ccc(C2CC2)c2ccccc12,SLC22A2,"transporter uptake, inhibitor",MDCK-II,5 min,> 300 µM
CN(CCC(=O)O)C(=O)c1ccc2c(c1)CC[C@@H]1[C@@H]2CC[C@]2(C)C(c3cncc(F)c3)=CC[C@@H]12,"Ileal sodium/bile acid cotransporter (SLC10A2, Homo sapiens, UniProt Q12908)","transporter uptake, inhibitor",,,49 µM
COc1ccc2nc(/N=C3/NC(=O)C(=Cc4ccc(O)cc4)S3)sc2c1,Akr1b1,"enzyme activity, inhibitor, absorbance",,pH 6.2,1.3 µM
Cc1noc(-c2cc3cc(-c4nc(C(N)=O)[nH]c4C)ccc3[nH]2)n1,MMP2,"enzyme activity, inhibitor",,,> 20 µM
O=[N+]([O-])C1=Cc2ccccc2OC1C(F)(F)F (stereo not shown),P2RY6,"calcium signal, antagonist, fluorescence",,,2.62 µM
COc1ccc2nc(N(CCN3CCCC3)C(=O)c3ccc(Cl)s3)sc2c1,"Short transient receptor potential channel 6 (Trpc6, Mus musculus, UniProt Q61143)","calcium signal, fluorescence",,,33 µM
Cn1nc(C(=O)NCc2ccc(C(=O)O)cc2)cc1-c1ccc2[nH]c(-c3ccncn3)cc2c1,MMP2,"enzyme activity, inhibitor",,,> 20 µM
